Test results from ChEMBL document CHEMBL3792365, “Dioxol and dihydrodioxin analogs of 2- and 3-phenylacetonitriles as potent anti-cancer agents with nanomolar activity against a variety of human cancer cells” (2016).

Columns and labels:
Type in all cases: functional
U-251 = experiment: Growth inhibition of human U251 cells at 10 uM after 48 hrs by sulforhodamine B assay; settings: U-251, 48 h, values are per cent of control
Malme-3M = experiment: Growth inhibition of human MALME-3M cells at 10 uM after 48 hrs by sulforhodamine B assay; settings: values are per cent of control
[1] = Growth inhibition of human UACC257 cells at 10 uM after 48 hrs by sulforhodamine B assay; settings: UACC-257, 48 h, values are per cent of control
[2] = Growth inhibition of human NCI-ADR-RES cells at 10 uM after 48 hrs by sulforhodamine B assay; settings: values are per cent of control
[3] = Growth inhibition of human SKOV3 cells at 10 uM after 48 hrs by sulforhodamine B assay; settings: SK-OV-3, 48 h, values are per cent of control
[4] = Growth inhibition of human TK10 cells at 10 uM after 48 hrs by sulforhodamine B assay; settings: TK-10, 48 h, values are per cent of control
[5] = Growth inhibition of human PC3 cells at 10 uM after 48 hrs by sulforhodamine B assay; settings: PC-3, 48 h, values are per cent of control
MCF7 = experiment: Growth inhibition of human MCF7 cells at 10 uM after 48 hrs by sulforhodamine B assay; settings: MCF7, 48 h, values are per cent of control
T47D = experiment: Growth inhibition of human T47D cells at 10 uM after 48 hrs by sulforhodamine B assay; settings: values are per cent of control
MDA-MB-468 [6] = experiment: Growth inhibition of human MDA-MB-468 cells at 10 uM after 48 hrs by sulforhodamine B assay; settings: MDA-MB-468, 48 h, values are per cent of control
CCRF-CEM [7] = experiment: Growth inhibition of human CCRF-CEM cells after 48 hrs by sulforhodamine B assay
In short: (§1)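 Five-dose testing against a 60-line human tumor cell panel. GI50 is the drug concentration giving a 50% reduction in net protein increase relative to untreated control cells.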

[8] = Growth inhibition of human HL-60(TB) cells after 48 hrs by sulforhodamine B assay; settings: HL-60, 48 h
In short: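 Five-dose study across the 60-cell human tumour panel. GI50 is the drug concentration giving a 50% reduction in net protein increase relative to control cells.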

[9] = Growth inhibition of human MOLT4 cells after 48 hrs by sulforhodamine B assay; settings: MOLT-4, 48 h
In short: (§2)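 Five-dose concentration series run across a panel of 60 human tumour cell lines. GI50 is taken as the drug concentration giving a 50% reduction in net protein increase relative to untreated control cells.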

[10] = Growth inhibition of human RPMI8226 cells after 48 hrs by sulforhodamine B assay; settings: RPMI-8226, 48 h; in short: as §2
NCI-H23 = experiment: Growth inhibition of human NCI-H23 cells after 48 hrs by sulforhodamine B assay; settings: NCI-H23, 48 h; in short: as §2
NCI-H522 [11] = experiment: Growth inhibition of human NCI-H522 cells after 48 hrs by sulforhodamine B assay; settings: NCI-H522, 48 h; in short: as §2
[12] = Growth inhibition of human COLO205 cells after 48 hrs by sulforhodamine B assay; settings: COLO 205, 48 h; in short: as §1
[13] = Growth inhibition of human HCT15 cells after 48 hrs by sulforhodamine B assay; settings: HCT-15, 48 h; in short: as §1
KM12 = experiment: Growth inhibition of human KM12 cells after 48 hrs by sulforhodamine B assay; settings: KM12, 48 h; in short: as §1
[14] = Growth inhibition of human SF268 cells after 48 hrs by sulforhodamine B assay; settings: SF-268, 48 h; in short: as §2
[15] = Growth inhibition of human SF539 cells after 48 hrs by sulforhodamine B assay; settings: SF-539, 48 h; in short: as §2
[16] = Growth inhibition of human SNB19 cells after 48 hrs by sulforhodamine B assay; settings: SNB-19, 48 h; in short: as §2
M14 = experiment: Growth inhibition of human M14 cells after 48 hrs by sulforhodamine B assay; settings: M14, 48 h; in short: as §1
MDA-MB-435 = experiment: Growth inhibition of human MDA-MB-435 cells after 48 hrs by sulforhodamine B assay; settings: MDA-MB-435, 48 h; in short: as §1
SK-MEL-28 = experiment: Growth inhibition of human SK-MEL-28 cells after 48 hrs by sulforhodamine B assay; settings: SK-MEL-28, 48 h; in short: as §2
[17] = Growth inhibition of human UACC62 cells after 48 hrs by sulforhodamine B assay; settings: UACC-62, 48 h
In short: (§3)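 Five-dose testing across the 60-line human tumour cell panel. GI50 is the drug concentration that gives a 50% reduction in net protein increase relative to control cells.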

[18] = Growth inhibition of human OVCAR4 cells after 48 hrs by sulforhodamine B assay; settings: OVCAR-4, 48 h; in short: as §2
[19] = Growth inhibition of human SKOV3 cells after 48 hrs by sulforhodamine B assay; settings: SK-OV-3, 48 h; in short: as §2
[20] = Growth inhibition of human Caki1 cells after 48 hrs by sulforhodamine B assay; settings: CAKI-1, 48 h; in short: as §1
CCRF-CEM [21] = experiment: Growth inhibition of human CCRF-CEM cells at 10 uM after 48 hrs by sulforhodamine B assay; settings: values are per cent of control
[22] = Growth inhibition of human HL-60(TB) cells at 10 uM after 48 hrs by sulforhodamine B assay; settings: HL-60, 48 h, values are per cent of control
[23] = Growth inhibition of human MOLT4 cells at 10 uM after 48 hrs by sulforhodamine B assay; settings: MOLT-4, 48 h, values are per cent of control
[24] = Growth inhibition of human RPMI8226 cells at 10 uM after 48 hrs by sulforhodamine B assay; settings: RPMI-8226, 48 h, values are per cent of control
[25] = Growth inhibition of human HOP92 cells at 10 uM after 48 hrs by sulforhodamine B assay; settings: HOP-92, 48 h, values are per cent of control
NCI-H522 [26] = experiment: Growth inhibition of human NCI-H522 cells at 10 uM after 48 hrs by sulforhodamine B assay; settings: NCI-H522, 48 h, values are per cent of control
[27] = Growth inhibition of human HCC2998 cells at 10 uM after 48 hrs by sulforhodamine B assay; settings: HCC 2998, 48 h, values are per cent of control
[28] = Growth inhibition of human SF268 cells at 10 uM after 48 hrs by sulforhodamine B assay; settings: SF-268, 48 h, values are per cent of control
[29] = Growth inhibition of human UO31 cells after 48 hrs by sulforhodamine B assay; settings: UO-31, 48 h; in short: as §3
[30] = Growth inhibition of human PC3 cells after 48 hrs by sulforhodamine B assay; settings: PC-3, 48 h; in short: as §2
MDA-MB-231 = experiment: Growth inhibition of human MDA-MB-231 cells after 48 hrs by sulforhodamine B assay; settings: MDA-MB-231, 48 h; in short: as §1
[31] = Growth inhibition of human Hs 578T cells after 48 hrs by sulforhodamine B assay; in short: as §1
MDA-MB-468 [32] = experiment: Growth inhibition of human MDA-MB-468 cells after 48 hrs by sulforhodamine B assay; settings: MDA-MB-468, 48 h; in short: as §1

COc1ccc(/C(C#N)=C/c2ccc3c(c2)OCCO3)cc1OC
growth, % of control at 10 µM (U-251): 19.9% | growth, % of control at 10 µM (Malme-3M): 51.8% | growth, % of control at 10 µM [1]: 66.7% | growth, % of control at 10 µM [2]: 24.5% | growth, % of control at 10 µM [3]: 20% | growth, % of control at 10 µM [4]: 45.7% | growth, % of control at 10 µM [5]: 21.3% | growth, % of control at 10 µM (MCF7): 20.1% | growth, % of control at 10 µM (T47D): 31% | growth, % of control at 10 µM (MDA-MB-468 [6]): -11.4% | GI50 (CCRF-CEM [7]): 3.76 µM | GI50 [8]: 2.07 µM | GI50 [9]: 8.85 µM | GI50 [10]: 4.81 µM | GI50 (NCI-H23): 6.61 µM | GI50 (NCI-H522 [11]): 2.8 µM | GI50 [12]: 2.77 µM | GI50 [13]: 0.73 µM | GI50 (KM12): 1.59 µM | GI50 [14]: 5.38 µM | GI50 [15]: 2.56 µM | GI50 [16]: 4.08 µM | GI50 (M14): 1.63 µM | GI50 (MDA-MB-435): 0.26 µM | GI50 (SK-MEL-28): 4.59 µM | GI50 [17]: 1.04 µM | GI50 [18]: 11.2 µM | GI50 [19]: 3.24 µM | GI50 [20]: 2.92 µM | growth, % of control at 10 µM (CCRF-CEM [21]): 6.4% | growth, % of control at 10 µM [22]: -15.7% | growth, % of control at 10 µM [23]: 19.6% | growth, % of control at 10 µM [24]: 57.1% | growth, % of control at 10 µM [25]: 39.3% | growth, % of control at 10 µM (NCI-H522 [26]): -30.1% | growth, % of control at 10 µM [27]: 60.1% | growth, % of control at 10 µM [28]: 53.2% | GI50 [29]: 5.01 µM | GI50 [30]: 4.57 µM | GI50 (MDA-MB-231): 4.69 µM | GI50 [31]: 5.56 µM | GI50 (MDA-MB-468 [32]): 1.11 µM
